ChEMBL document CHEMBL1126715, “Synthesis and tissue distribution of (m-[125I]iodobenzyl)trozamicol ([125I]MIBT): potential radioligand for mapping central cholinergic innervation” (J Med Chem, 1993)

Tests used:
Rattus norvegicus [1] = species on record: Rattus norvegicus; test: Effect of vesamicol on the accumulation in rat blood in group 1 (n=3); format: ADME, organism-based; settings: in vivo
Rattus norvegicus [2] = species on record: Rattus norvegicus; test: Tissue distribution in rat gonads after 30 minutes (n=3); format: ADME, organism-based, Gonad; settings: in vivo, 0.5 h
In short: (§1)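 Male Wistar rats (200-350 g) under ether anesthesia; radiotracer (3-5 μCi in 0.1 mL 50% aqueous ethanol) given iv. At 5, 30, 60 and 180 min, blood was drawn by cardiac puncture and animals were killed by cardiectomy. Organs were weighed and γ-counted against a 1:100 dilution of the injected dose. Results are given as % injected dose/g tissue; ratios are taken between tissue levels.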

Rattus norvegicus [3] = species on record: Rattus norvegicus; test: Tissue distribution in rat gonads after 5 minutes (n=3); format: ADME, organism-based, Gonad; settings: in vivo; in short: as §1
Rattus norvegicus [4] = species on record: Rattus norvegicus; test: Tissue distribution in rat heart after 180 minutes (n=3); format: ADME, organism-based; settings: in vivo, 3 h; in short: as §1
Rattus norvegicus [5] = species on record: Rattus norvegicus; test: Effect of vesamicol on the accumulation in rat brain in group 1 (n=3); format: ADME, organism-based; settings: in vivo
In short: (§2)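 Male Wistar rats (n = 4/group) given iv vehicle (100 μL 50% aqueous EtOH) or dl-vesamicol (1.01 μmol/kg); 15 min later iv radiotracer (2.0 μCi in 100 μL 50% aqueous EtOH); killed 30 min post-tracer. Blood by cardiac puncture, organs weighed and γ-counted vs 1:100 injected-dose dilution; % dose/g tissue (range); tissue/blood ratios.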

Rattus norvegicus [6] = species on record: Rattus norvegicus; test: Effect of vesamicol on the accumulation in rat brain in group 2 (n=3); format: ADME, organism-based; settings: in vivo
Rattus norvegicus [7] = species on record: Rattus norvegicus; test: Effect of vesamicol on the accumulation in rat gonads in group 1 (n=3); format: ADME, organism-based; settings: in vivo
Rattus norvegicus [8] = species on record: Rattus norvegicus; test: Effect of vesamicol on the accumulation in rat gonads in group 2 (n=3); format: ADME, organism-based; settings: in vivo; in short: as §2
Rattus norvegicus [9] = species on record: Rattus norvegicus; test: Effect of vesamicol on the accumulation in rat heart in group 1 […]; format: ADME, organism-based; settings: in vivo; in short: as §2
Rattus norvegicus [10] = species on record: Rattus norvegicus; test: Effect of vesamicol on the accumulation in rat heart in group 2 (n=3); format: ADME, organism-based; settings: in vivo; in short: as §2
Rattus norvegicus [11] = species on record: Rattus norvegicus; test: Effect of vesamicol on the accumulation in rat kidney in group 1 (n=3); format: ADME, organism-based; settings: in vivo
Rattus norvegicus [12] = species on record: Rattus norvegicus; test: Effect of vesamicol on the accumulation in rat kidney in group 2 (n=3); format: ADME, organism-based; settings: in vivo
Rattus norvegicus [13] = species on record: Rattus norvegicus; test: Effect of vesamicol on the accumulation in rat liver in group 1 ([…]); format: ADME, organism-based; settings: in vivo; in short: as §2
Rattus norvegicus [14] = species on record: Rattus norvegicus; test: Effect of vesamicol on the accumulation in rat lung in group 1 (n=3); format: ADME, organism-based; settings: in vivo; in short: as §2
Rattus norvegicus [15] = species on record: Rattus norvegicus; test: Effect of vesamicol on the accumulation in rat lung in group 2 (n=3); format: ADME, organism-based; settings: in vivo
Rattus norvegicus [16] = species on record: Rattus norvegicus; test: Effect of vesamicol on the accumulation in rat muscle in group 1 (n=3); format: ADME, organism-based, Muscle tissue; settings: in vivo; in short: as §2
Rattus norvegicus [17] = species on record: Rattus norvegicus; test: Effect of vesamicol on the accumulation in rat muscle in group 2 (n=3); format: ADME, organism-based, Muscle tissue; settings: in vivo; in short: as §2
Rattus norvegicus [18] = species on record: Rattus norvegicus; test: Effect of vesamicol on the accumulation in rat spleen in group 1 (n=3); format: ADME, organism-based; settings: in vivo; in short: as §2
Rattus norvegicus [19] = species on record: Rattus norvegicus; test: Effect of vesamicol on the accumulation in rat spleen in group 2 (n=3); format: ADME, organism-based; settings: in vivo; in short: as §2
Rattus norvegicus [20] = species on record: Rattus norvegicus; test: Effect of vesamicol on the accumulation in rat thyroid in group 1 (n=3); format: ADME, organism-based, Thyroid gland; settings: in vivo; in short: as §2
[21] = Ratio of effect of vesamicol on the accumulation between rat brain and blood in group 1; format: ADME, organism-based; in short: as §2
[22] = Ratio of effect of vesamicol on the accumulation between rat brain and blood in group 2; format: ADME, organism-based; in short: as §2
[23] = Ratio of effect of vesamicol on the accumulation between rat heart and blood in group 1; format: ADME, organism-based; in short: as §2
[24] = Ratio of effect of vesamicol on the accumulation between rat heart and blood in group 2; format: ADME, organism-based; in short: as §2
Rattus norvegicus [25] = species on record: Rattus norvegicus; test: Ratio of tissue distribution between rat heart and blood after 60 min; format: ADME, organism-based; settings: other tissue, 1 h; in short: as §1
Rattus norvegicus [26] = species on record: Rattus norvegicus; test: Ratio of tissue distribution between rat brain and blood after 180 min; format: ADME, organism-based; settings: 3 h
In short: (§3)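 Male Wistar rats (200-350 g) under ether anesthesia, iv radiotracer (3-5 μCi in 0.1 mL 50% aqueous ethanol). At 5, 30, 60, 180 min blood taken by cardiac puncture, animal killed by cardiectomy; organs weighed, γ-counted against 1:100 injected-dose dilution; % injected dose/g tissue; brain/blood ratio.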

Rattus norvegicus [27] = species on record: Rattus norvegicus; test: Ratio of tissue distribution between rat brain and blood after 30 min; format: ADME, organism-based; settings: 0.5 h; in short: as §3
Rattus norvegicus [28] = species on record: Rattus norvegicus; test: Ratio of tissue distribution between rat brain and blood after 5 min; format: ADME, organism-based; settings: brain, 5 min; in short: as §3
Rattus norvegicus [29] = species on record: Rattus norvegicus; test: Ratio of tissue distribution between rat brain and blood after 60 min; format: ADME, organism-based; settings: 1 h; in short: as §1
[30] = Ratio of tissue distribution between rat heart and blood after 180 min; format: ADME, organism-based; in short: as §1
Rattus norvegicus [31] = species on record: Rattus norvegicus; test: Ratio of tissue distribution between rat heart and blood after 30 min; format: ADME, organism-based; settings: other tissue, 0.5 h; in short: as §1
Rattus norvegicus [32] = species on record: Rattus norvegicus; test: Ratio of tissue distribution between rat heart and blood after 5 min; format: ADME, organism-based; settings: other tissue, 5 min; in short: as §1
Rattus norvegicus [33] = species on record: Rattus norvegicus; test: Effect of vesamicol on the accumulation in rat liver in group 2 (n=3); format: ADME, organism-based; settings: in vivo
Rattus norvegicus [34] = species on record: Rattus norvegicus; test: Tissue distribution in rat lung after 5 minutes (n=3); format: ADME, organism-based; settings: in vivo; in short: as §1
Rattus norvegicus [35] = species on record: Rattus norvegicus; test: Tissue distribution in rat thyroid after 60 minutes (n=3); format: ADME, organism-based, Thyroid gland; settings: in vivo, 1 h; in short: as §1
Rattus norvegicus [36] = species on record: Rattus norvegicus; test: Effect of vesamicol on the accumulation in rat blood in group 2 (n=3); format: ADME, organism-based; settings: in vivo; in short: as §2

SMILES: O[C@@H]1CCN(Cc2cccc([125I])c2)C[C@H]1N1CCC(c2ccccc2)CC1 (stereo in doubt; (-))
- Dose/g (Rattus norvegicus [1]): 0.11%
- Dose/g (Rattus norvegicus [2]): 0.23%
- Dose/g (Rattus norvegicus [3]): 0.19%
- Dose/g (Rattus norvegicus [4]): 0.5%
- Dose/g (Rattus norvegicus [5]): 0.68%
- Dose/g (Rattus norvegicus [6]): 0.34%
- Dose/g (Rattus norvegicus [7]): 0.15%
- Dose/g (Rattus norvegicus [8]): 0.16%
- Dose/g (Rattus norvegicus [9]): 0.59%
- Dose/g (Rattus norvegicus [10]): 0.3%
- Dose/g (Rattus norvegicus [11]): 2.45%
- Dose/g (Rattus norvegicus [12]): 1.13%
- Dose/g (Rattus norvegicus [13]): 1.91%
- Dose/g (Rattus norvegicus [14]): 2.36%
- Dose/g (Rattus norvegicus [15]): 1.59%
- Dose/g (Rattus norvegicus [16]): 0.18%
- Dose/g (Rattus norvegicus [17]): 0.16%
- Dose/g (Rattus norvegicus [18]): 1.05%
- Dose/g (Rattus norvegicus [19]): 0.8%
- Dose/g (Rattus norvegicus [20]): 2.62%
- Kp [21]: 6.45
- Kp [22]: 5.59
- Kp [23]: 2.75
- Kp [24]: 2.4
- Ratio (Rattus norvegicus [25]): 5.97
- Ratio (Rattus norvegicus [26]): 9.87
- Ratio (Rattus norvegicus [27]): 9.06
- Ratio (Rattus norvegicus [28]): 4.27
- Ratio (Rattus norvegicus [29]): 8.51
- Kp at 3 h [30]: 5.32
- Ratio (Rattus norvegicus [31]): 6.87
- Ratio (Rattus norvegicus [32]): 6.07
- Dose/g (Rattus norvegicus [33]): 1.89%
- Dose/g (Rattus norvegicus [34]): 5.9%
- Dose/g (Rattus norvegicus [35]): 5.87%
- Dose/g (Rattus norvegicus [36]): 0.12%
